Each block holds one molecule with its values, some of them ahead of it. Active and inactive are the calls of the source. The rule behind the calls is not given here.
Tests used:
[1] = biological target: T1, Metabotropic glutamate receptor 7 (Homo sapiens, UniProt Q14831); assay: Inhibition of forskolin stimulated cAMP accumulation in CHO cells expressing hmGluR7b at a concentration of 500 uM; Inactive
[2] = biological target: T2, Metabotropic glutamate receptor 4 (Homo sapiens, UniProt Q14833); assay: Inhibition of forskolin stimulated cAMP accumulation in CHO cells expressing hmGluR4a at a concentration of 2000 uM; Inactive
[3] = biological target: T2, Metabotropic glutamate receptor 4; assay: Compound was evaluated for the inhibition of forskolin stimulated cAMP accumulation in CHO cells expressing hmGluR4a; type: functional, cell-based
Summary of the method: (§1)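 Human mGluR4a or mGluR7b stably expressed in CHO cells; both enantiomers tested in the same functional assay, with cAMP measured by radioimmunoassay and EC50 values reported.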

[4] = biological target: T1, Metabotropic glutamate receptor 7; assay: Compound was evaluated for the inhibition of forskolin stimulated cAMP accumulation in CHO cells expressing hmGluR7b; type: functional, cell-based
Summary of the method: as §1

[5] = biological target: Glutamate receptor ionotropic, NMDA 1 (Homo sapiens, UniProt Q05586); assay: Dissociation constant against N-methyl-D-aspartate glutamate receptor using [3H]CPP binding was determined
[6] = biological target: T3, Metabotropic glutamate receptor 4 (Rattus norvegicus, UniProt P31423); assay: Effective concentration against Metabotropic glutamate receptor 4
[7] = biological target: T3, Metabotropic glutamate receptor 4; assay: Effective concentration against rat Metabotropic glutamate receptor 4
[8] = biological target: Metabotropic glutamate receptor 1 (Homo sapiens) (UniProt Q13255); assay: Activity against human Metabotropic glutamate receptor 1 up to a concentration of 300 uM; Not active
[9] = biological target: Metabotropic glutamate receptor 3 (Homo sapiens) (UniProt Q14832); assay: Activity against Metabotropic glutamate receptor 3; Not active
[10] = biological target: Metabotropic glutamate receptor 3 (Homo sapiens) (UniProt Q14832); assay: Activity against human Metabotropic glutamate receptor 3 up to a concentration of 300 uM; Not active
[11] = biological target: Metabotropic glutamate receptor 5 (Homo sapiens) (UniProt P41594); assay: Activity against human Metabotropic glutamate receptor 5 up to a concentration of 300 uM; Not active
[12] = biological target: Metabotropic glutamate receptor 2 (Homo sapiens) (UniProt Q14416); assay: Activity against human Metabotropic glutamate receptor 2 up to a concentration of 300 uM; Not active
[13] = biological target: Metabotropic glutamate receptor 6 (Homo sapiens) (UniProt O15303); assay: Activity against Metabotropic glutamate receptor 6; Not active
[14] = biological target: Glutamate NMDA receptor; GRIN1/GRIN2A (Homo sapiens) (UniProt Q05586+Q12879); assay: Activity against cloned ionotropic N-methyl-D-aspartate glutamate receptor 1/2A; Not active; type: protein-complex assay
[15] = biological target: Glutamate NMDA receptor; GRIN1/GRIN2B (Homo sapiens) (UniProt Q05586+Q13224); assay: Activity against cloned ionotropic N-methyl-D-aspartate glutamate receptor 1/2B; Not active; type: protein-complex assay
[16] = biological target: Glutamate [NMDA] receptor (Homo sapiens) (UniProt Q05586+Q12879+Q13224+O15399+O60391+Q14957+Q8TCU5); assay: Binding affinity (100 uM) against N-methyl-D-aspartate glutamate receptor using [3H]CPP binding was determined; No activity; type: protein-complex assay

T1 sequence (Q14831 whole entry): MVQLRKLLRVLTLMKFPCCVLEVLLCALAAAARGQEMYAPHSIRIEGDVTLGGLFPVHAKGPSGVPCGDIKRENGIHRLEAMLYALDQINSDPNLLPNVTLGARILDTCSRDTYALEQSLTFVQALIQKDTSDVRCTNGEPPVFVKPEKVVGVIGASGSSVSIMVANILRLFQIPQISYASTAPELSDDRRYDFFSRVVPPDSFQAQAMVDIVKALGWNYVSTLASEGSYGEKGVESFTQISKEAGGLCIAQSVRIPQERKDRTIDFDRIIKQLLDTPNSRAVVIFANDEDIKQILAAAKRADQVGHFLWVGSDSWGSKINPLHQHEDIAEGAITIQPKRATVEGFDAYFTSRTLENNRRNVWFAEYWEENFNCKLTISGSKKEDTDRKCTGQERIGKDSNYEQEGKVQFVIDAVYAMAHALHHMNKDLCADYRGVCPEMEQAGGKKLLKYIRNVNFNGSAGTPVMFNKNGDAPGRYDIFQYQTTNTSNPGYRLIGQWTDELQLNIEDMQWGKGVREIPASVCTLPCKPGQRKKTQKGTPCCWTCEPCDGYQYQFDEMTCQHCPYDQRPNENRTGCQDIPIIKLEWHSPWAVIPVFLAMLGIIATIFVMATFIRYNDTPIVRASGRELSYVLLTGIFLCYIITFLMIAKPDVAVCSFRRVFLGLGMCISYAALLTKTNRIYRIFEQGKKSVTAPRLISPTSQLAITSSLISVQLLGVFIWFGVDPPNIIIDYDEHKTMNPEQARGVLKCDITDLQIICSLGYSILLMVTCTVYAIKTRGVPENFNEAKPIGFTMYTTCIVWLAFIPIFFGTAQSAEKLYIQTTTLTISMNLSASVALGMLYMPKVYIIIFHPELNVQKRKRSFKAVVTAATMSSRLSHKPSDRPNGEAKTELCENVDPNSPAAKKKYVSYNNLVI
T2 sequence (Q14833 whole entry): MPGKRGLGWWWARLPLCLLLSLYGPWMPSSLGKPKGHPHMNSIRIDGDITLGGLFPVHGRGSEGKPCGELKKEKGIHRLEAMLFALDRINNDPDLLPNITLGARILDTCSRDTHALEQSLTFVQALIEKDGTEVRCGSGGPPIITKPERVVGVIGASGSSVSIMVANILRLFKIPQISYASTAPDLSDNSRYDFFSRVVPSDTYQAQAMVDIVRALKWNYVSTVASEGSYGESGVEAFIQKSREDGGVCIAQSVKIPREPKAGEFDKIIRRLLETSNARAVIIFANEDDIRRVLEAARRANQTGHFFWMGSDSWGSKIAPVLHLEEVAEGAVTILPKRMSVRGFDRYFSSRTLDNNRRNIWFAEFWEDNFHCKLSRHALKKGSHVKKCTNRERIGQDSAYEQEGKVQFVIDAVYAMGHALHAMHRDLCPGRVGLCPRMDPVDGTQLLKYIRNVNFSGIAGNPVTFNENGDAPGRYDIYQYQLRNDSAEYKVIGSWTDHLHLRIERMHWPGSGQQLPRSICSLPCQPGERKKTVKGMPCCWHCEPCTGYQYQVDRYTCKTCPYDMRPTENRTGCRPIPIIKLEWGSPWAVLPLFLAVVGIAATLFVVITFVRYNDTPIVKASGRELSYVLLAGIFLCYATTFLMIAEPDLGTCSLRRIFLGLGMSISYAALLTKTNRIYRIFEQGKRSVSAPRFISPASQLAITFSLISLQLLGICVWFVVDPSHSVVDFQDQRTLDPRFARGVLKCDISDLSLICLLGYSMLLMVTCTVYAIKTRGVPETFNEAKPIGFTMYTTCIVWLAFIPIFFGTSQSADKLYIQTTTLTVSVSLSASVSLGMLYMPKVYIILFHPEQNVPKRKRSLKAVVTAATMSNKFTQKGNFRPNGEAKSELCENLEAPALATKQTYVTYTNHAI
T3 sequence (P31423 whole entry): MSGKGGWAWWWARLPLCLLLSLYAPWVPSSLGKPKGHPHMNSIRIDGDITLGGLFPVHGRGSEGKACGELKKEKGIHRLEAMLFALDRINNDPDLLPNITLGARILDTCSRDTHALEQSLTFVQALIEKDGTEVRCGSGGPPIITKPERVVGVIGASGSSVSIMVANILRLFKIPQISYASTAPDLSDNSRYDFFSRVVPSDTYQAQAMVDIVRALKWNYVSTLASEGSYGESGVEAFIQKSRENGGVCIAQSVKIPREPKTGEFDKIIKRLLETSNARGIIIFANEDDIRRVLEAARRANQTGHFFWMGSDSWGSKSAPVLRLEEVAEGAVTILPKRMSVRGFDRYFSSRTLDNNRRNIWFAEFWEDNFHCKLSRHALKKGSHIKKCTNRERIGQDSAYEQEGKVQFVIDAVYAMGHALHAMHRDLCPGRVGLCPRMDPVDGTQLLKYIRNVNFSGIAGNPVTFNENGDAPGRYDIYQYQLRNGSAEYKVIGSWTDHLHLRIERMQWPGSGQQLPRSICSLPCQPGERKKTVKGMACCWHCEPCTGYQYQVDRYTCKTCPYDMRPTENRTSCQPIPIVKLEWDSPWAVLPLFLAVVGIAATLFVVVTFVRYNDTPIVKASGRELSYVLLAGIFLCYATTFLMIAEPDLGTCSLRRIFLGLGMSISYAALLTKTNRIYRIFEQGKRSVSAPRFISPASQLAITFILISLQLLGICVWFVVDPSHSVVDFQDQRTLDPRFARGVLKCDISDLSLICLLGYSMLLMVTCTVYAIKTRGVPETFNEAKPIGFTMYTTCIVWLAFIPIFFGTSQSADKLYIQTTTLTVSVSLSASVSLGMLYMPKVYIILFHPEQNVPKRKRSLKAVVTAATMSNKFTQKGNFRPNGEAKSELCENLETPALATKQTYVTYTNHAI
Sequence of Metabotropic glutamate receptor 3 (Homo sapiens) (Q14832 23-879 limits assumed): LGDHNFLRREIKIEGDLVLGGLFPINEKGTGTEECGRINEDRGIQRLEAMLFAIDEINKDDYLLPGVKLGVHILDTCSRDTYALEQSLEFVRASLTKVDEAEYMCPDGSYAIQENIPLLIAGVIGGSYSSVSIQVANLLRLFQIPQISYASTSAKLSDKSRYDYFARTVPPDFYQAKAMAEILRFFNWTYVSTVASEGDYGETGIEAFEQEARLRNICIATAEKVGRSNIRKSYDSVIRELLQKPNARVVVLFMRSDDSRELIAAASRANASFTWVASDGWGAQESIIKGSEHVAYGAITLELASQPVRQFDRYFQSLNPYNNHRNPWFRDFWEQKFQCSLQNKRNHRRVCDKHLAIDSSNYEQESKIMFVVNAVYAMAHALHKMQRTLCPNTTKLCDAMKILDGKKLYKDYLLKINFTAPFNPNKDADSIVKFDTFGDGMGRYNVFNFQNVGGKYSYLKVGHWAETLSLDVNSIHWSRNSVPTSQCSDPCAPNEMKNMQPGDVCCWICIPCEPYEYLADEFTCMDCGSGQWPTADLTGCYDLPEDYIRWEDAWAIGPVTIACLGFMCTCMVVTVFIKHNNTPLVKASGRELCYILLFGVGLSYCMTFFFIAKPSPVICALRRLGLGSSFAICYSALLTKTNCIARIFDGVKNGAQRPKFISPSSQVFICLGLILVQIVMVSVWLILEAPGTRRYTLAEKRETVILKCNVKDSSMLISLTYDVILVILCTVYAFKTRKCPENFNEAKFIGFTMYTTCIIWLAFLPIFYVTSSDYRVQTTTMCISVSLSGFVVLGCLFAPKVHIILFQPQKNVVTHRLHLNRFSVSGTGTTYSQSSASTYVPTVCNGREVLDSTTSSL
Sequence of Metabotropic glutamate receptor 5 (Homo sapiens) (P41594 21-1212 limits assumed): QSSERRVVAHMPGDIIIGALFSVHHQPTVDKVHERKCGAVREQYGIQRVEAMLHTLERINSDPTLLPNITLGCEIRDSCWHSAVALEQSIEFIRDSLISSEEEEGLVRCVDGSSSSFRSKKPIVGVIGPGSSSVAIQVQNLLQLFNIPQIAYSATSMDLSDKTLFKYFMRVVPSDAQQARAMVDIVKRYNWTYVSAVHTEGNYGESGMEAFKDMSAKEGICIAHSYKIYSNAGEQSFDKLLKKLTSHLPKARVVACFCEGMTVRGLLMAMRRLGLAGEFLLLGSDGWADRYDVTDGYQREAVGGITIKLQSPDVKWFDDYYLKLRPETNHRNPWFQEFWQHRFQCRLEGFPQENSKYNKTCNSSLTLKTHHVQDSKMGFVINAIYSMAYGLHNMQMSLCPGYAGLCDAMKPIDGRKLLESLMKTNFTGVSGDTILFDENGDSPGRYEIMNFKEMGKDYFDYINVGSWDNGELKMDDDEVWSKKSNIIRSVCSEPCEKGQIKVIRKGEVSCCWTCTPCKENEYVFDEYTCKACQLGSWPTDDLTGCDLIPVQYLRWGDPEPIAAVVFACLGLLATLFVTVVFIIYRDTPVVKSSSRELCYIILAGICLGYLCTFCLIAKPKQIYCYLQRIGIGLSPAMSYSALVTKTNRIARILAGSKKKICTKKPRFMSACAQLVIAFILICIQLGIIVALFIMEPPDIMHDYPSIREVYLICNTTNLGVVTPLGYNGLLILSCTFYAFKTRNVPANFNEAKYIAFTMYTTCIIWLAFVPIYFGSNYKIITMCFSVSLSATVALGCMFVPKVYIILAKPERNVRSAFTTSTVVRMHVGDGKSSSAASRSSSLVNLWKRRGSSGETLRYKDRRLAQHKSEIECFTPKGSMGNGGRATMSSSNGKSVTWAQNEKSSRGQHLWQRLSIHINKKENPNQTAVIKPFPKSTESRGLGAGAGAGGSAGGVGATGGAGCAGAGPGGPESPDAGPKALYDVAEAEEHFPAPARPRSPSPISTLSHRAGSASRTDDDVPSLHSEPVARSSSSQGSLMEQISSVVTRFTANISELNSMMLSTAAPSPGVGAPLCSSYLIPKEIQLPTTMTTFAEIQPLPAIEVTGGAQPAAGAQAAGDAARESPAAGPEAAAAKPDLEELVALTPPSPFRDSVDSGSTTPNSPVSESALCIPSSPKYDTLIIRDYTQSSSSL

SMILES: NC(C(=O)O)c1ccc(CP(=O)(O)O)cc1 (stereo not drawn)
Kd [5]: 3 µM

SMILES: NC1(C(=O)O)CC1CP(=O)(O)O (stereo not drawn)
EC50 [6]: 0.5 µM

SMILES: NC(C(=O)O)c1ccc(P(=O)(O)O)cc1 (stereo in doubt) [listing 1 of 2 here]
EC50 [3]: 5.2 µM
EC50 [4]: 185 µM

SMILES: NC1(C(=O)O)CC(=CP(=O)(O)O)C1 (stereo not drawn)
EC50 [7]: 4.5 µM

Next, values leading:

EC50 [1]: Not Active
EC50 [2]: Not Active
SMILES: NC(C(=O)O)c1ccc(P(=O)(O)O)cc1 (stereo not drawn)

EC50 [3]: 3.2 µM
EC50 [4]: 48 µM
SMILES: NC(C(=O)O)c1ccc(P(=O)(O)O)cc1 (single isomer, unassigned; (+))

Activity [8]: inactive
Activity [9]: inactive
Activity [10]: inactive
Activity [11]: inactive
Activity [12]: inactive
Activity [13]: inactive
Activity [14]: inactive
Activity [15]: inactive
Activity [16]: inactive
SMILES: NC(C(=O)O)c1ccc(P(=O)(O)O)cc1 (stereo in doubt) [listing 2 of 2 here]

— ChEMBL document CHEMBL1133058, “(+)-4-phosphonophenylglycine (PPG) a new group III selective metabotropic glutamate receptor agonist” (Bioorg Med Chem Lett, 2000)
